# Bioassay records as filed in PubChem.
# Most compounds without a hit are left out; they make up all but 1.6% or so of the library.
# TPT1 inhibitor – C. albicans TPT1 enzyme inhibition | recombinant caTPT1, FP RNA substrate dephosphorylation | actives 0.81% (n = 300,000) | inhibition, % at 5 µM | AID 1962;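 active means inhibition above the mean of all tested compounds plus 3 SD, set per screening campaign, cut at about 24% in these data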;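 further: plate controls were DMSO alone for no effect and ferristatin control at 100 nM for full effect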
# PKA-R2B act – activators of human PKA-R2B complex | PKA-R2B holoenzyme dissociation, Cy5-IP20 fluorescence polarization; R2B truncated from residue 108, S112A mutant; 0% DMSO only, 100% 113 µM cGMP | actives 0.079% (n = 340,000) | activation, % at 11.4 µM | P22694+P31323 | AID 504700;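 active means activation above a cutoff set at the mean over all compounds plus 3 SD, cut at about 18% in these data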;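 further: higher means more holoenzyme dissociation and a rise in polarization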
# PKA-R1A act – activators of PKA-R1A complex; P00514+P68181; PKA-R1A dissociation, Cy5-IP20 fluorescence polarization; scaled: DMSO 0%, 113 µM cGMP 100%; activation, % at 11.4 µM; actives 0.083% (n = 340,000); AID 504707;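 active means percent activation above the mean of all tested compounds plus 3 SD, cut at about 19% in these data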;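 further: higher means more PKAc released from R1A so a rise in polarization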
# Rpn11 inh – inhibitors of human proteasome Rpn11; actives 0.59% (n = 360,000); calls only at 20 µM; O00487; human 26S proteasome, Ub4-pepOG fluorescence polarization; 20S core pre-blocked with epoxomicin;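 active means inhibition at 20 µM, scaled to each plate's controls, above about 33%, limit read from the data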
# CSN deneddyl inh – blocks human CSN-mediated cullin deneddylation | Q92905 | Purified CSN, SCF-Nedd8-OG deneddylation, fluorescence polarization | inhibition, % at 12.5 µM | actives 0.38% (n = 360,000) | AID 651999;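 active means pattern-corrected inhibition above about 35%, with an unprinted fluorescence ratio check between 0.5 and 1.5, limit read from the data, passing the limit was not always enough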;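 further: 0% = enzyme with substrate and 100% = substrate without enzyme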
#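 assay system = purified human Csn5 enzyme expressed in HEK293T cells | amount = 0.24 nM enzyme | buffer or medium = Tris/NaCl/DTT buffer, pH 7.5 | reagent = 10 nM SCFSkp2-Nedd8OG | compound = one concentration, 12.5 µM, 0.25% DMSO | times = 90 min reaction at room temperature | signal = FP | read-out basis = % inhibition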
# HNF4A DNA FP – change in binding of human HNF4 alpha to DNA | P41235 | HNF4a-FITC DNA binding, fluorescence polarization, 1 h | activity change, % at 10 µM | actives 0.3% (n = 360,000) | AID 1224865; in the data active means activity change above about 30%, passing the limit was not always enough
# CSN5 deneddyl – Csn5 (human) deneddylation inhibition, single-concentration validation; actives 62% (n = 540); AID 720654; inhibition, % at 16.6 µM; Csn5 deneddylation of SCF-Nedd8OG, fluorescence polarization, 90 min; shares compounds with CSN deneddyl inh; in the data active means inhibition above about 50%;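 further: 0% = DMSO with enzyme and 100% = no enzyme wells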
# MMP-2 counter – blocks human MMP-2 in a CSN deneddylation counter-screen. actives 33% (n = 540). AID 720655. recombinant MMP-2, FRET substrate fluorescence, 60 min. inhibition, % at 16.6 µM. shares compounds with CSN deneddyl inh;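 active means corrected plate-normalized z-score of 5 or more, or -5 or less, or inhibition of 15% or more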;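 further: plate controls were DMSO wells with enzyme for no effect and buffer wells lacking MMP-2 for full effect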
# Thrombin cntr – thrombin (bovine) inhibition, counter-screen for CSN hits. shares compounds with CSN deneddyl inh. bovine thrombin cleavage of Ub4-pepOG, fluorescence polarization. inhibition, % at 16.6 µM. actives 49% (n = 540);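 active means inhibition at or above a set limit, with a fluorescence interference ratio between 0.5 and a set maximum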
# Target sequence (P00735 whole entry, looked up): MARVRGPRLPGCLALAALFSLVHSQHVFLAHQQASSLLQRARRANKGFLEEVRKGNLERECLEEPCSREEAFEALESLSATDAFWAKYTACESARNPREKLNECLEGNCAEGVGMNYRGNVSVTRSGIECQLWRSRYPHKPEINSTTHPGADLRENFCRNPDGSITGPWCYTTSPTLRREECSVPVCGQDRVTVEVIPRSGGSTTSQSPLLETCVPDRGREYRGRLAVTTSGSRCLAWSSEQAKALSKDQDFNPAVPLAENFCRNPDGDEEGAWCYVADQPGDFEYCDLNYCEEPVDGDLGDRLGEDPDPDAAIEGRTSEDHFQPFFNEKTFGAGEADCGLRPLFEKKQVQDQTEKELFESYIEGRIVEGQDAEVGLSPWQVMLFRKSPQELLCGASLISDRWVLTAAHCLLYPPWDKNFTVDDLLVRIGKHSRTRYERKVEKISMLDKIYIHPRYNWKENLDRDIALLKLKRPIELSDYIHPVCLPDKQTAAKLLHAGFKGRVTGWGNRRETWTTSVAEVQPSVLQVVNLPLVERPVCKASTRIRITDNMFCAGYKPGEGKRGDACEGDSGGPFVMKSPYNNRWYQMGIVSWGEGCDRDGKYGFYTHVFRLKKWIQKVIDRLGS
# Starred values were filed as active, the others as inactive; i = inactive; nt = no result given; + = active, no number.
SMILES,TPT1 inhibitor,PKA-R2B act,PKA-R1A act,Rpn11 inh,CSN deneddyl inh,HNF4A DNA FP,CSN5 deneddyl,MMP-2 counter,Thrombin cntr
COCCCn1c(SCC(=O)Nc2nc3ccccc3s2)nnc1-c1ccoc1C,-1,-2,-9,i,3,7,nt,nt,nt
Cc1ccc(-c2nnn(CC(=O)N3CCCCC3)n2)cc1,2,-1,4,i,-2,1,nt,nt,nt
O=C1/C(=C/c2cccs2)CCC/C1=C\c1cccs1,11,-9,-8,i,43*,12,92*,-4,5
Cc1nnc(N2CCC(C(=O)N3CCCCCC3)CC2)c2nn(-c3ccc(Cl)cc3)c(C)c12,-2,-3,-8,i,-1,1,nt,nt,nt
O=C1C(=O)c2cccnc2-c2ncccc21,nt,nt,nt,i,59*,0,5,-1,-32
Cc1cc2c(SCC(=O)Nc3cccc(O)c3)ncnc2s1,nt,2,0,i,36*,-20,85*,13,1
O=C(CSc1nc2ccccc2c(=O)[nH]1)Nc1ccc(C(=O)O)cc1,1,-1,-7,i,0,5,nt,nt,nt
O=C(O)c1ccc(-n2cccc2/C=C2/NC(=O)N(c3ccccc3)C2=O)cc1,-1,-14,-1,i,36*,-64,71*,20*,-21
COc1cc2c(cc1OC)C(c1ccc(-c3ccc(Cl)cc3Cl)o1)=NCC2,4,-13,-16,i,5,11,nt,nt,nt
CCN(CC(=O)Nc1cc(Cl)ccc1-n1cncn1)Cc1nc2ccccc2c(=O)[nH]1,nt,-8,10,i,-3,-2,nt,nt,nt
CCCCn1c(NS(=O)(=O)c2ccc(C)cc2)c(S(=O)(=O)c2ccccc2)c2nc3ccccc3nc21,2,-2,9,i,69*,-4,101*,5,-34
COc1cc(NCCCCCCN)c2ncccc2c1OC,nt,-8,-15,i,86*,25,nt,-20,-41
O=C(O)CN1C(=O)/C(=C/c2ccc(SCc3ccccc3)o2)SC1=S,nt,-7,-6,nt,87*,135,88*,13,96*
COc1ccc(CCNC(=O)CSc2ccc3nnc(CCNC(=O)c4ccccc4)n3n2)cc1OC,1,-11,-5,i,2,-3,nt,nt,nt
Cc1nnsc1C(=O)N/N=C/c1ccc2ccccc2c1O,110*,-3,-1,nt,68*,67*,36,-34*,77*
Nc1cccc2cc(S(=O)(=O)O)ccc12,nt,-7,3,i,37*,-27,67*,10,-11
COc1ccc(COC(=O)C2=C(C)NC(=O)NC2c2ccc(F)cc2)cc1 (stereo unspecified),0,0,4,i,-2,-2,nt,nt,nt
CNc1ccc(Br)cc(C(=O)/C=C/c2ccc3c(c2)OCO3)c1=O,18,-9,-6,i,44*,-9,71*,-1,20*
O=C(O)c1cc(-c2ccc(/C=C3\NC(=O)N(c4ccc(Cl)cc4)C3=O)o2)ccc1Cl,3,9,6,i,40*,-35,26,18*,10
COC(=O)c1cc(OC)c(OC)cc1NC(=O)CSc1ccccc1,-1,-1,2,i,0,-2,nt,nt,nt
O=C(COc1ccc2c3c(c(=O)oc2c1)CCC3)NCCCN1CCCC1=O,2,1,-3,i,-2,4,nt,nt,nt
O=C1NC(=Nc2ccc(O)cc2)S/C1=C\C=C\c1ccco1,6,13,-3,i,48*,-1,92*,7,-10
COC(=O)c1ccc2c(c1)C(C)(C)C(/C=C/c1ccccc1O)=[N+]2C,19,-3,-18,nt,44*,37*,68*,-12,30*
Cc1ccc(C)c(S(=O)(=O)Nc2ccc3oc(C)c(C(=O)O)c3c2)c1,-2,-8,-9,i,40*,-31,53,12,7
O=C(O)CCCN1C(=O)/C(=C\c2ccco2)SC1=S,nt,2,-6,i,42*,-29,94*,30*,5
SMILES,TPT1 inhibitor,PKA-R2B act,PKA-R1A act,Rpn11 inh,CSN deneddyl inh,HNF4A DNA FP,CSN5 deneddyl,MMP-2 counter,Thrombin cntr
N#C/C(=C/c1ccc(O)c(O)c1)c1nc2ccccc2[nH]1,21,4,3,nt,124*,10,+,-1,55*
C#CCN(CC=C)C(=O)CCc1nnc(COc2ccccc2)o1,-3,-4,-4,i,0,3,nt,nt,nt
O=C(O)c1ccc(-n2cccc2/C=C2/SC(=O)N(CC(=O)N3CCCC3)C2=O)cc1,4,4,-15,i,43*,-55,nt,31*,11
CCOc1ccc(C(=O)Nc2cc(-c3nc4ccccc4[nH]3)ccc2Cl)cc1[N+](=O)[O-],-1,-5,12,i,111*,202,nt,-4,-7
C=C(C)c1cccc(C(C)(C)NC(=O)Nn2cnnc2)c1,-4,-4,-5,i,3,1,nt,nt,nt
Cc1nc(Nc2ccc(Cl)cc2Cl)sc1C(=O)Nc1ccccc1,-3,-11,-1,i,-1,-1,nt,nt,nt
NC(=O)c1cc(S(=O)(=O)N2CCOCC2)cs1,-1,3,-15,i,3,7,nt,nt,nt
CCN(CC)CCN1C(=O)C(=O)/C(=C(/O)c2ccc(S(=O)(=O)N3CCOCC3)cc2)C1c1ccc(Cl)cc1 (stereo unspecified),-1,-5,-4,i,3,1,nt,nt,nt
CCCCCCCCCCCCCCCC(O)C(N)CO (stereo unspecified),-2,-2,1,i,53*,47*,-18,1,0
O=C(CSc1n[nH]c(=O)[nH]c1=O)Nc1ccc2c(c1)C(=O)c1ccccc1C2=O,-8,-5,-5,i,48*,-68,nt,69*,-9
Cn1c(-c2ccc(Cl)nc2)nc2cc(Cl)ccc21,2,3,2,i,5,-1,nt,nt,nt
COc1ccccc1NC(=O)c1ccc(N)cc1,-5,-6,-11,i,9,2,nt,nt,nt
